{
  "source": "ChEMBL document CHEMBL1125629",
  "about": "“Beta-substituted beta-phenylpropionyl chymotrypsins. Structural and stereochemical features in stable acyl enzymes” (J Med Chem, 1991)",
  "key": {"[1]": {"experiment": "Acylation rate constant was determined"}, "[2]": {"experiment": "kd ratio measured as the kd(fast)/kd(slow) values", "format": "ADME", "how_it_was_run": "(§1)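 Proflavin displacement: ester 90 μM (from DMSO) added to α-chymotrypsin 90 μM and proflavin 9 μM (final) in 0.1 M phosphate pH 7.2 at 25 °C. Return of A466 was followed, and the slope of semilog absorbance versus time gave kd. Racemic esters gave biphasic curves yielding kd(fast) and kd(slow), and their ratio approximates deacylation enantioselectivity.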"}, "[3]": {"experiment": "Binding constant of the compound"}, "[4]": {"experiment": "Deacylation rate constant(Kd fast) was determined by proflavin displacement assay", "how_it_was_run": "as §1"}, "[5]": {"experiment": "Second order rate constant for acylation( ka/Ks)", "format": "ADME", "how_it_was_run": "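Competitive substrate assay with α-chymotrypsin (25 nM, active-site titrated) in 0.1 M phosphate buffer pH 7.2, 25 °C. MeO-Suc-Ala-Ala-Pro-Phe pNA was at 128 μM with ester at 10–350 μM, DMSO present. A410 followed for up to 300 s, and k_obs came from semilog plots in triplicate. ka and KS were obtained from I0/k_obs versus I0 by Main's equation (KM 50 μM).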"}, "[6]": {"experiment": "Deacylation rate constant(Kd slow) was determined by proflavin displacement assay", "how_it_was_run": "as §1"}},
  "data": [
    {"smiles": "C=C1C[C@H](c2ccccc2)CC(=O)O1", "note": "(stereo in doubt; 1 (S))", "values": [
      {"measurement": "Ka", "setting": "[1]", "value": 17, "unit": "min⁻¹"},
      {"measurement": "Ratio", "setting": "[2]", "value": 59},
      {"measurement": "Ks", "setting": "[3]", "value": 8, "unit": "µM"},
      {"measurement": "Kd", "setting": "[4]", "value": 0.00283, "unit": "s⁻¹"},
      {"measurement": "Ratio", "setting": "[5]", "value": 38000, "unit": "M⁻¹ s⁻¹"}
    ]},
    {"smiles": "O=C1CC(c2ccccc2)CC(=O)O1", "values": [
      {"measurement": "Kd", "setting": "[6]", "value": 0.0034, "unit": "s⁻¹"},
      {"measurement": "Kd", "setting": "[4]", "value": 0.0034, "unit": "s⁻¹"}
    ]},
    {"smiles": "NC(=O)CC(CC(=O)Oc1ccc([N+](=O)[O-])cc1)c1ccccc1", "note": "(stereo not given)", "values": [
      {"measurement": "Ratio", "setting": "[2]", "value": 31},
      {"measurement": "Kd", "setting": "[6]", "value": "8.3e-05", "unit": "s⁻¹"},
      {"measurement": "Kd", "setting": "[4]", "value": 0.00257, "unit": "s⁻¹"}
    ]},
    {"smiles": "CC(=O)OC(CC(=O)Oc1ccc([N+](=O)[O-])cc1)c1ccccc1", "note": "(stereo not given)", "values": [
      {"measurement": "Ratio", "setting": "[2]", "value": 7},
      {"measurement": "Kd", "setting": "[6]", "value": 0.00017, "unit": "s⁻¹"},
      {"measurement": "Kd", "setting": "[4]", "value": 0.00112, "unit": "s⁻¹"}
    ]},
    {"smiles": "C=C(C)C[C@@H](CC(=O)Oc1ccc([N+](=O)[O-])cc1)c1ccccc1", "values": [
      {"measurement": "Ratio", "setting": "[2]", "value": 3},
      {"measurement": "Kd", "setting": "[4]", "value": 0.00287, "unit": "s⁻¹"}
    ]},
    {"smiles": "N#CCC(CC(=O)Oc1ccc([N+](=O)[O-])cc1)c1ccccc1", "note": "(stereo not given)", "values": [
      {"measurement": "Ratio", "setting": "[2]", "value": 257},
      {"measurement": "Kd", "setting": "[6]", "value": 0.000583, "unit": "s⁻¹"},
      {"measurement": "Kd", "setting": "[4]", "value": 0.15, "unit": "s⁻¹"}
    ]},
    {"smiles": "CC(=O)N[C@@H](CC(=O)Oc1ccc([N+](=O)[O-])cc1)c1ccccc1", "values": [
      {"measurement": "Ratio", "setting": "[2]", "value": 785},
      {"measurement": "Kd", "setting": "[6]", "value": 0.00033, "unit": "s⁻¹"},
      {"measurement": "Kd", "setting": "[4]", "value": 0.0262, "unit": "s⁻¹"}
    ]},
    {"smiles": "C=C(C)C[C@H](CC(=O)Oc1ccc([N+](=O)[O-])cc1)c1ccccc1", "values": [
      {"measurement": "Ratio", "setting": "[2]", "value": 3},
      {"measurement": "Kd", "setting": "[6]", "value": 0.00112, "unit": "s⁻¹"}
    ]},
    {"smiles": "C=C1C[C@H](c2ccccc2)CC(=O)O1", "note": "(stereo in doubt; 1 (R))", "values": [
      {"measurement": "Ka", "setting": "[1]", "value": 35, "unit": "min⁻¹"},
      {"measurement": "Ks", "setting": "[3]", "value": 51, "unit": "µM"},
      {"measurement": "Kd", "setting": "[6]", "value": "4.83e-05", "unit": "s⁻¹"},
      {"measurement": "Ratio", "setting": "[5]", "value": 12000, "unit": "M⁻¹ s⁻¹"}
    ]},
    {"smiles": "CC(C)CC(CC(=O)Oc1ccc([N+](=O)[O-])cc1)c1ccccc1", "note": "(stereo not given)", "values": [
      {"measurement": "Kd", "setting": "[6]", "value": 0.0016, "unit": "s⁻¹"},
      {"measurement": "Kd", "setting": "[4]", "value": 0.0016, "unit": "s⁻¹"}
    ]},
    {"smiles": "C=C(C)C[C@H](CC(=O)O)c1ccccc1", "values": [
      {"measurement": "Kd", "setting": "[6]", "value": "3.83e-05", "unit": "s⁻¹"}
    ]},
    {"smiles": "O=CCC(CC(=O)Oc1ccc([N+](=O)[O-])cc1)c1ccccc1", "note": "(stereo not given)", "values": [
      {"measurement": "Ratio", "setting": "[2]", "value": 180},
      {"measurement": "Kd", "setting": "[6]", "value": "8.3e-05", "unit": "s⁻¹"},
      {"measurement": "Kd", "setting": "[4]", "value": 0.015, "unit": "s⁻¹"}
    ]},
    {"smiles": "O=C(CC(NC(=O)c1ccccc1)c1ccccc1)Oc1ccc([N+](=O)[O-])cc1", "note": "(stereo not given)", "values": [
      {"measurement": "Ratio", "setting": "[2]", "value": 1200},
      {"measurement": "Kd", "setting": "[6]", "value": 0.000417, "unit": "s⁻¹"},
      {"measurement": "Kd", "setting": "[4]", "value": 0.5, "unit": "s⁻¹"}
    ]},
    {"smiles": "O=C(CCc1ccccc1)Oc1ccc([N+](=O)[O-])cc1", "values": [
      {"measurement": "Kd", "setting": "[6]", "value": 0.25, "unit": "s⁻¹"},
      {"measurement": "Kd", "setting": "[4]", "value": 0.25, "unit": "s⁻¹"}
    ]},
    {"smiles": "CC(=O)CC(CC(=O)Oc1ccc([N+](=O)[O-])cc1)c1ccccc1", "note": "(stereo not given)", "values": [
      {"measurement": "Ratio", "setting": "[2]", "value": 42},
      {"measurement": "Kd", "setting": "[6]", "value": "6e-05", "unit": "s⁻¹"},
      {"measurement": "Kd", "setting": "[4]", "value": 0.0025, "unit": "s⁻¹"}
    ]},
    {"smiles": "O=C(CC(NC(=O)C(F)(F)F)c1ccccc1)Oc1ccc([N+](=O)[O-])cc1", "note": "(stereo not given)", "values": [
      {"measurement": "Kd", "setting": "[6]", "value": 0.000105, "unit": "s⁻¹"},
      {"measurement": "Kd", "setting": "[4]", "value": 0.000105, "unit": "s⁻¹"}
    ]},
    {"smiles": "CCC(=O)NC(CC(=O)Oc1ccc([N+](=O)[O-])cc1)c1ccccc1", "note": "(stereo not given)", "values": [
      {"measurement": "Ratio", "setting": "[2]", "value": 1500},
      {"measurement": "Kd", "setting": "[6]", "value": "4.83e-05", "unit": "s⁻¹"},
      {"measurement": "Kd", "setting": "[4]", "value": 0.0725, "unit": "s⁻¹"}
    ]},
    {"smiles": "CC(=O)C[C@H](CC(=O)Oc1ccc(C#N)cc1)c1ccccc1", "values": [
      {"measurement": "Ka", "setting": "[1]", "value": 73, "unit": "min⁻¹"},
      {"measurement": "Ks", "setting": "[3]", "value": 630, "unit": "µM"},
      {"measurement": "Ratio", "setting": "[5]", "value": 2000, "unit": "M⁻¹ s⁻¹"}
    ]},
    {"smiles": "C=C(C)CC(CC(=O)Oc1ccc([N+](=O)[O-])cc1)c1ccccc1", "note": "(stereo not given)", "values": [
      {"measurement": "Kd", "setting": "[6]", "value": 0.0027, "unit": "s⁻¹"},
      {"measurement": "Kd", "setting": "[4]", "value": 0.0027, "unit": "s⁻¹"}
    ]},
    {"smiles": "COC(=O)CC(CC(=O)Oc1ccc([N+](=O)[O-])cc1)c1ccccc1", "note": "(stereo not given)", "values": [
      {"measurement": "Ratio", "setting": "[2]", "value": 49},
      {"measurement": "Kd", "setting": "[6]", "value": 0.0008, "unit": "s⁻¹"},
      {"measurement": "Kd", "setting": "[4]", "value": 0.039, "unit": "s⁻¹"}
    ]},
    {"smiles": "CC(=O)C[C@@H](CC(=O)Oc1ccc(C#N)cc1)c1ccccc1", "values": [
      {"measurement": "Ka", "setting": "[1]", "value": 58, "unit": "min⁻¹"},
      {"measurement": "Ks", "setting": "[3]", "value": 91, "unit": "µM"},
      {"measurement": "Ratio", "setting": "[5]", "value": 11000, "unit": "M⁻¹ s⁻¹"}
    ]},
    {"smiles": "O=CNC(CC(=O)Oc1ccc([N+](=O)[O-])cc1)c1ccccc1", "note": "(stereo not given)", "values": [
      {"measurement": "Ratio", "setting": "[2]", "value": 92},
      {"measurement": "Kd", "setting": "[6]", "value": 0.00065, "unit": "s⁻¹"},
      {"measurement": "Kd", "setting": "[4]", "value": 0.0597, "unit": "s⁻¹"}
    ]}
  ]
}
